PubChem BioAssay AID602148 (NMMLSC, 2011)
Active and inactive are the calls of the source.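 How the source made its calls: active means a drop over time in fluorescent ligand binding to the VLA-4 integrin, graded weak or strong, level 1 or 2; inactive means no binding drop, level 0.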

Tested on: U937 deltaST FPR, LDV-FITC VLA-4 binding, flow cytometry
Assay: decrease of VLA-4 ligand affinity after FPR stimulation, mechanism study for Ras-related GTPase inhibitor project, U937 deltaST FPR cells, flow cytometry (AID 602148)
Conditions: at 50 µM; stronger effect = higher value
In short: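 System: deltaST-FPR-expressing U937 cells. Reagent: LDV-FITC VLA-4 ligand ~4 nM, sub-saturating, plus fMLFF 100 nM. Times: flow acquisition 1024 s at 37 °C, compounds after plateau. Measured by: flow cytometry, mean channel fluorescence of bound LDV-FITC. Read-out: LDV-FITC binding decline over time, graded none, weak, strong.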

SMILES | VLA-4 affinity decrease level (0-2)
Cc1ccc(C(=O)NC(=S)Nc2sc3c(c2C(=O)O)CC(C)(C)OC3)cc1 | 0 (inactive)
CC1(C)Cc2c(sc(NC(=S)NC(=O)C3CCCCC3)c2C(=O)O)CO1 | 1
CC1(C)Cc2c(sc(NC(=S)NC(=O)c3cccc(Br)c3)c2C(=O)O)CO1 | 2
CC1(C)Cc2c(sc(NC(=S)NC(=O)c3cccc(F)c3)c2C(=O)O)CO1 | 1
COc1cccc(C(=O)NC(=S)Nc2sc3c(c2C(=O)O)CC(C)(C)OC3)c1 | 2
COc1ccccc1C(=O)NC(=S)Nc1sc2c(c1C(=O)O)CC(C)(C)OC2 | 1
CC1(C)Cc2c(sc(NC(=S)NC(=O)c3ccco3)c2C(=O)O)CO1 | 0 (inactive)
CC1(C)Cc2c(sc(NC(=S)NC(=O)c3ccc(Br)cc3)c2C(=O)O)CO1 | 2
CC1(C)Cc2c(sc(NC(=S)NC(=O)c3ccc(F)cc3)c2C(=O)O)CO1 | 0 (inactive)
COc1ccc(C(=O)NC(=S)Nc2sc3c(c2C(=O)O)CC(C)(C)OC3)cc1 | 1
CC1(C)Cc2c(sc(NC(=S)NC(=O)c3cccs3)c2C(=O)O)CO1 | 0 (inactive)

Now from value to compound:

VLA-4 affinity decrease level (0-2) | SMILES
0 (inactive) | CCC1(C)Cc2c(sc(NC(=S)NC(=O)c3ccccc3)c2C(=O)O)CO1 (stereo not drawn)
2 | CC1(C)Cc2c(sc(NC(=S)NC(=O)c3ccccc3Br)c2C(=O)O)CO1
0 (inactive) | O=C(NC(=S)Nc1sc2c(c1C(=O)O)CC1(CCCC1)OC2)c1ccccc1
0 (inactive) | Cc1cccc(C(=O)NC(=S)Nc2sc3c(c2C(=O)O)CC(C)(C)OC3)c1
0 (inactive) | Cc1ccccc1C(=O)NC(=S)Nc1sc2c(c1C(=O)O)CC(C)(C)OC2
0 (inactive) | CC1(C)Cc2c(sc(NC(=S)NC(=O)c3ccccc3F)c2C(=O)O)CO1
0 (inactive) | CC(C)(C)C1Cc2c(sc(NC(=S)NC(=O)c3ccccc3)c2C(=O)O)CO1 (stereo not drawn)
